This note sets out measurements from ChEMBL document CHEMBL1135786, “Anti-AIDS agents 49. Synthesis, anti-HIV, and anti-fusion activities of IC9564 analogues based on betulinic acid” (J Med Chem, 2002).

Common to all, as to type: functional, organism-based
In experiment [1] the test system is Human immunodeficiency virus 1. The experiment is described as follows: Anti HIV-1 activity against the virus NL4-3 using fusion assay. In short, it runs like this: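 COS cells (10⁶) electroporated (950 µF, […]) with 2 µg vector expressing HIV-1 NL4-3 envelope, cultured 1 day. Then 10⁴ transfected cells mixed with 7 × 10⁴ MOLT-4 cells. Graded compound concentrations added, 24 h at 37 °C. Multinucleated syncytia counted microscopically over entire well; EC50 from syncytium inhibition.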

Experiment [2] relates to Human immunodeficiency virus 1. The experiment is described as follows: Anti HIV-1 activity against the virus NL4-3 using MAGI assay. The settings on record: Human immunodeficiency virus 1, MAGI. In short, it runs like this: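 HeLa-CD4/CCR5/β-gal indicator cells seeded at 10 000/well, grown 1 day in DMEM with G418 (500 µg/mL) and hygromycin (250 µg/mL). Infected with virus dilutions in presence of graded compound concentrations, 2 days at 37 °C. Fixed (1% formaldehyde, 0.2% glutaraldehyde), X-gal stained (0.4 mg/mL). Blue (Tat-expressing) cells counted; EC50 = concentration halving infected-cell number.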

For experiment [3], the system named is Human immunodeficiency virus 1. The experiment is described as follows: Anti HIV-1 activity against infected H9 lymphocyte cells. The following applies: Human immunodeficiency virus 1, H9. In short, it runs like this: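 HIV-1 acutely infected H9 lymphocytes cultured with the test agent; EC50 (µM) reported.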

Bounds are passed on as bounds.

For the compound `C=C(C)[C@@H]1CC[C@]2(C(=O)NCCCCCCCCCCC(=O)N[C@@H](CC(C)C)C(=O)OC)CC[C@]3(C)[C@H](CC[C@@H]4[C@@]5(C)CC[C@H](O)C(C)(C)[C@@H]5CC[C@]43C)[C@@H]12`, the EC50 in experiment [1] is more than 26 µM; in experiment [2], more than 32 µM.
As to `C=C(C)[C@@H]1CC[C@]2(C(=O)NCCCCCCCC(=O)N[C@@H](CC(C)C)[C@H](O)CC(=O)O)CC[C@]3(C)[C@H](CC[C@@H]4[C@@]5(C)CC[C@H](O)C(C)(C)[C@@H]5CC[C@]43C)[C@@H]12`, the EC50 in experiment [1] came to 0.66 µM; in experiment [2], 0.4 µM.
In the same order, the values of `C=C(C)[C@@H]1CC[C@]2(C(=O)NCCCCCCCCCCC(=O)N[C@@H](CC(C)C)C(=O)O)CC[C@]3(C)[C@H](CC[C@@H]4[C@@]5(C)CC[C@H](O)C(C)(C)[C@@H]5CC[C@]43C)[C@@H]12` are 0.33 µM and 0.46 µM.
For `C=C(C)[C@@H]1CC[C@]2(C(=O)NCCCCCCCC(=O)OC)CC[C@]3(C)[C@H](CC[C@@H]4[C@@]5(C)CC[C@H](OC(C)=O)C(C)(C)[C@@H]5CC[C@]43C)[C@@H]12`, the concentration for a half-maximal effect (EC50) in experiment [1] was more than 31 µM; in experiment [2] it was 29.1 µM.
For `CC(C)C[C@H](NC(=O)CCCCCCCNC(=O)[C@]12CC[C@@H](C(C)C)[C@@H]1[C@H]1CC[C@@H]3[C@@]4(C)CC[C@H](O)C(C)(C)[C@@H]4CC[C@@]3(C)[C@]1(C)CC2)[C@H](O)CC(=O)O`, the EC50 in experiment [1] stood at 0.4 µM; in experiment [2], 0.33 µM.
As to `C=C(C)[C@@H]1CC[C@]2(C(=O)NCCCCCCCCCCC(=O)O)CC[C@]3(C)[C@H](CC[C@@H]4[C@@]5(C)CC[C@H](O)C(C)(C)[C@@H]5CC[C@]43C)[C@@H]12`, the EC50 in experiment [1] stood at 0.31 µM; in experiment [2] it was 0.7 µM.
As to `C=C(C)[C@@H]1CC[C@]2(C(=O)NCCC(=O)OC)CC[C@]3(C)[C@H](CC[C@@H]4[C@@]5(C)CC[C@H](OC(C)=O)C(C)(C)[C@@H]5CC[C@]43C)[C@@H]12`, the figures for the EC50 in experiment [1] and in experiment [2] were 21.4 µM and 26.7 µM, respectively.
In the same order, the values of `C=C(C)[C@@H]1CC[C@]2(C(=O)NCCC(=O)N[C@@H](CC(C)C)C(=O)OC)CC[C@]3(C)[C@H](CC[C@@H]4[C@@]5(C)CC[C@H](O)C(C)(C)[C@@H]5CC[C@]43C)[C@@H]12` are 7.63 µM and more than 38 µM.
In the same order, the values of `Cc1cn([C@H]2C[C@H](N=[N+]=[N-])[C@@H](CO)O2)c(=O)[nH]c1=O` [ZIDOVUDINE] are more than 75 µM and 0.075 µM.
Consider `C=C(C)[C@@H]1CC[C@]2(C(=O)NCCCCCCCC(=O)N[C@@H](CC(C)C)C(=O)O)CC[C@]3(C)[C@H](CC[C@@H]4[C@@]5(C)CC[C@H](O)C(C)(C)[C@@H]5CC[C@]43C)[C@@H]12`, for which the EC50 in experiment [1] is 1.1 µM; in experiment [2] it was 1.38 µM.
For the compound `C=C(C)[C@@H]1CC[C@]2(C(=O)N[C@@H](CC(C)C)C(=O)O)CC[C@]3(C)[C@H](CC[C@@H]4[C@@]5(C)CC[C@H](O)C(C)(C)[C@@H]5CC[C@]43C)[C@@H]12`, the EC50 was 5.48 µM in experiment [1] and 3.22 µM in experiment [3].
As for `CC(=O)O[C@H]1CC[C@]2(C)[C@H]3CC[C@@H]4[C@H]5[C@H](C(C)C)CC[C@]5(C(=O)NCCCCCCCC(=O)N[C@@H](CC(C)C)[C@H](O)CC(=O)OCc5ccccc5)CC[C@@]4(C)[C@]3(C)CC[C@H]2C1(C)C`, the figures for the EC50 in experiment [1] and in experiment [2] were more than 22 µM and more than 28 µM, respectively.
For `C=C(C)[C@@H]1CC[C@]2(C(=O)NCCCCCCCCCCC(=O)OC)CC[C@]3(C)[C@H](CC[C@@H]4[C@@]5(C)CC[C@H](OC(C)=O)C(C)(C)[C@@H]5CC[C@]43C)[C@@H]12`, the EC50 in experiment [1] was more than 29 µM; in experiment [2], 10.2 µM.
On to `C=C(C)[C@@H]1CC[C@]2(C(=O)NCCC(=O)N[C@@H](CC(C)C)C(=O)O)CC[C@]3(C)[C@H](CC[C@@H]4[C@@]5(C)CC[C@H](O)C(C)(C)[C@@H]5CC[C@]43C)[C@@H]12`, for which the EC50 in experiment [1] is more than 31 µM; in experiment [2] it was more than 39 µM.
`C=C(C)[C@@H]1CC[C@]2(C(=O)NCCCCCCCC(=O)N[C@@H](CC(C)C)C(=O)OC)CC[C@]3(C)[C@H](CC[C@@H]4[C@@]5(C)CC[C@H](O)C(C)(C)[C@@H]5CC[C@]43C)[C@@H]12`: the EC50 came to 0.86 µM in experiment [1] and 0.52 µM in experiment [2].
In the same order, the values of `C=C(C)[C@@H]1CC[C@]2(C(=O)N[C@@H](CC(C)C)C(=O)OC)CC[C@]3(C)[C@H](CC[C@@H]4[C@@]5(C)CC[C@H](OC(C)=O)C(C)(C)[C@@H]5CC[C@]43C)[C@@H]12` are more than 32 µM and more than 40 µM.
In the same order, the values of `C=C(C)[C@@H]1CC[C@]2(C(=O)NCCC(=O)O)CC[C@]3(C)[C@H](CC[C@@H]4[C@@]5(C)CC[C@H](O)C(C)(C)[C@@H]5CC[C@]43C)[C@@H]12` are more than 38 µM and more than 47 µM.

The EC50 is the concentration needed to bring the measured effect to its halfway point. Lower therefore signals an effect from little substance.
